Laboratory results as given in ChEMBL document CHEMBL1137992, “Long hydrocarbon chain keto diols and diacids that favorably alter lipid disorders in vivo” (J Med Chem, 2004).
pIC50: −log10 of the molar value.

Assays:
[1] = Concentration required for inhibition of lipid synthesis in primary cultures of rat hepatocytes; assay type: functional, cell-based; conditions: Hepatocyte
In short: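 Primary hepatocytes from male Sprague-Dawley rats (Seglen isolation), plated at 1.5×10^5 cells/cm² on collagen in serum-containing DMEM, switched to serum-free medium after 4 h, grown overnight to monolayers. Cells incubated 4 h with 0.25 μCi [1-14C]acetate/well (1 Ci/mol final) plus 0, 1, 3, 10, 30, 100 or 300 μM compound. Lipids extracted into scintillant and counted; IC50 taken from lipid synthesis rates.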

Rattus norvegicus [2] = test: Percent decrease in nonesterified fatty acids in obese Zucker rats after 2 weeks of treatment at a dose of 100 mg/kg/day; assay type: functional; parameters: scale not given: the % may be the effect or the level left
In short: (§1)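 Female Zucker fatty rats [Crl:(Zuc)-faBR], 10–12 weeks, 400–500 g, acclimated 7 days on chow. Compound or vehicle (20% EtOH/80% PEG-200) given by daily oral gavage for 2 weeks, 0–100 mg/kg/day. After a 6 h fast, blood was taken before dosing, at 1 wk and at 2 wk. Serum lipids, NEFA and insulin (ELISA) were measured; glucose by glucometer. HDL/non-HDL-C came from Superose 6 gel-filtration profiles. Values are % change from pretreatment, mean ± SEM.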

Rattus norvegicus [3] = test: Amount of non-HDL-cholesterol in obese Zucker rats at pre-treatment at a dose of 30 mg/kg/day; assay type: functional
In short: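 Female obese Zucker fatty rats [Crl:(Zuc)-faBR], 10–12 weeks old (400–500 g), on chow. Compound in 20% EtOH/80% PEG-200 (v/v) given by daily oral gavage. After a 6-h fast, serum was taken before dosing and at 7 days (orbital plexus), and at 14 days (cardiac puncture). Lipoprotein cholesterol came from Superose 6HR gel-filtration profiles × serum total cholesterol. Mean ± SEM.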

Rattus norvegicus [4] = test: Percent decrease in nonesterified fatty acids in obese Zucker rats after 1 week of treatment at a dose of 100 mg/kg/day; assay type: functional; parameters: scale not given: the % may be the effect or the level left; in short: as §1
Rattus norvegicus [5] = test: Amount of insulin in obese Zucker rats after 2 weeks of treatment at a dose of 30 mg/kg/day; assay type: functional
In short: (§2)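 Female obese Zucker rats [Crl:(Zuc)-faBR], 400–500 g, given daily oral gavage in 20% EtOH/80% PEG-200 for up to 14 days. After a 6-h fast, serum was collected pretreatment and at day 7 (orbital bleed) and day 14 (cardiac puncture) and stored at -80 °C. Insulin was measured by ELISA. Values are mean ± SEM.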

Rattus norvegicus [6] = test: Amount of glucose in obese Zucker rats at pre-treatment at a dose of 3 mg/kg/day; assay type: functional
In short: (§3)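 Female Zucker fatty rats [Crl:(Zuc)-faBR], 10–12 weeks old (400–500 g), gavaged daily with vehicle (20% EtOH/80% PEG-200, 0.25% of body weight) or compound. After a 6-h fast, blood glucose was read by glucometer from tail-prick blood of unanesthetized rats before dosing and after 1 and 2 weeks. Values are mean ± SEM.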

Rattus norvegicus [7] = test: Amount of triglycerides in obese Zucker rats at pre-treatment at a dose of 0 mg/kg/day; assay type: functional
In short: (§4)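 Female Zucker fatty rats [Crl:(Zuc)-faBR], 10–12 weeks old (400–500 g), dosed once daily by oral gavage in 20% EtOH/80% PEG-200 for up to 14 days. After a 6-h fast, serum was taken pre-dose, at day 7 (orbital venous plexus, O2/CO2 anaesthesia) and at day 14 (cardiac puncture), stored at −80 °C, and assayed on a Hitachi 912 automatic analyzer. Mean ± SEM.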

Rattus norvegicus [8] = test: Amount of nonesterified fatty acids in obese Zucker rats at pre-treatment at a dose of 10 mg/kg/day; assay type: functional; in short: as §4
Rattus norvegicus [9] = test: Amount of HDL-cholesterol in obese Zucker rats after 2 weeks of treatment at a dose of 3 mg/kg/day; assay type: functional
In short: (§5)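 Female Zucker fatty rats [Crl:(Zuc)-faBR], 10–12 weeks old (400–500 g), dosed once daily by oral gavage in 20% EtOH/80% PEG-200 (dose volume 0.25% of body weight). Rats were fasted 6 h and bled before dosing and at day 7 (orbital plexus), and at day 14 (cardiac puncture). Serum cholesterol fractions came from Superose 6 gel-filtration lipoprotein profiles (% peak area × serum total cholesterol). Values are mean ± SEM.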

Rattus norvegicus [10] = test: Amount of non-HDL-cholesterol in obese Zucker rats after 2 weeks of treatment at a dose of 10 mg/kg/day; assay type: functional; in short: as §5
Rattus norvegicus [11] = test: Percentage change of triglycerides in obese female Zucker rats after 1 week of pre-treatment at a dose of 100 mg/kg/day; assay type: functional
In short: (§6)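 Female Zucker fatty rats [Crl:(Zuc)-faBR], 10–12 weeks old (400–500 g), acclimated 7 days and fed rodent chow. Dosed once daily by oral gavage in 20% EtOH/80% PEG-200 (v/v), at 0.25% of body weight, for 2 weeks. Blood taken after a 6-h fast: orbital plexus before dosing and at day 7, cardiac puncture at day 14. Serum lipoprotein cholesterol measured by Superose 6 gel filtration with on-line cholesterol detection. Values are % change from pretreatment, mean ± SEM.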

Rattus norvegicus [12] = test: Percentage change of triglycerides in obese female Zucker rats after 2 weeks of pre-treatment at a dose of 100 mg/kg/day; assay type: functional; in short: as §6
Rattus norvegicus [13] = test: Percentage change of non-HDL cholesterol levels in obese female Zucker rats after 2 weeks of pre-treatment at a dose of 100 mg/kg/day; assay type: functional; in short: as §6
Rattus norvegicus [14] = test: Percent increase in HDL-cholesterol in obese Zucker rats after 1 week of treatment at a dose of 30 mg/kg/day; assay type: functional; in short: as §1
Rattus norvegicus [15] = test: Amount of triglycerides in obese Zucker rats after 1 week of treatment at a dose of 100 mg/kg/day; assay type: functional; in short: as §4
Rattus norvegicus [16] = test: Amount of triglycerides in obese Zucker rats after 2 weeks of treatment at a dose of 10 mg/kg/day; assay type: functional; in short: as §4
Rattus norvegicus [17] = test: Amount of insulin in obese Zucker rats after 1 week of treatment at a dose of 0 mg/kg/day; assay type: functional; in short: as §2
Rattus norvegicus [18] = test: Amount of glucose in obese Zucker rats after 1 week of treatment at a dose of 10 mg/kg/day; assay type: functional; in short: as §3
Rattus norvegicus [19] = test: Percent decrease in non-HDL-cholesterol in obese Zucker rats after 1 week of treatment at a dose of 30 mg/kg/day; assay type: functional; parameters: scale not given: the % may be the effect or the level left; in short: as §1
Rattus norvegicus [20] = test: Amount of insulin in obese Zucker rats after 1 week of treatment at a dose of 10 mg/kg/day; assay type: functional; in short: as §2
Rattus norvegicus [21] = test: Amount of insulin in obese Zucker rats after 1 week of treatment at a dose of 30 mg/kg/day; assay type: functional; in short: as §2
Rattus norvegicus [22] = test: Amount of insulin in obese Zucker rats after 2 weeks of treatment at a dose of 0 mg/kg/day; assay type: functional; in short: as §2
Rattus norvegicus [23] = test: Amount of non-HDL-cholesterol in obese Zucker rats after 2 weeks of treatment at a dose of 100 mg/kg/day; assay type: functional; in short: as §5
Rattus norvegicus [24] = test: Percent decrease in triglycerides in obese Zucker rats after 1 week of treatment at a dose of 10 mg/kg/day; assay type: functional; parameters: scale not given: the % may be the effect or the level left; in short: as §1
Rattus norvegicus [25] = test: Percent increase in triglycerides in obese Zucker rats after 2 weeks of treatment at a dose of 0 mg/kg/day; assay type: functional; in short: as §1
Rattus norvegicus [26] = test: Percent decrease in HDL-cholesterol in obese Zucker rats after 2 weeks of treatment at a dose of 0 mg/kg/day; assay type: functional; parameters: scale not given: the % may be the effect or the level left; in short: as §1
Rattus norvegicus [27] = test: Percent increase in HDL-cholesterol in obese Zucker rats after 1 week of treatment at a dose of 10 mg/kg/day; assay type: functional; in short: as §1

## CC(C)(CCCCC(=O)CCCCC(C)(C)C(=O)O)C(=O)O
[1]
  pIC50: 5.52
Rattus norvegicus [2]
  Activity: -45%
Rattus norvegicus [3]
  Activity: 48 mg/dL
Rattus norvegicus [4]
  Activity: -33%
Rattus norvegicus [5]
  Activity: 8.5 ng/mL
Rattus norvegicus [6]
  Activity: 108 mg/dL
Rattus norvegicus [7]
  Activity: 130 mg/dL
Rattus norvegicus [8]
  Activity: 1.6 mg/dL
Rattus norvegicus [9]
  Activity: 33 mg/dL
Rattus norvegicus [10]
  Activity: 27 mg/dL
Rattus norvegicus [11]
  Change: -75%
Rattus norvegicus [12]
  Change: -69%
Rattus norvegicus [13]
  Change: -41%
Rattus norvegicus [14]
  Activity: 56%
Rattus norvegicus [15]
  Activity: 383 mg/dL
Rattus norvegicus [16]
  Activity: 814 mg/dL
Rattus norvegicus [17]
  Activity: 8.4 ng/mL
Rattus norvegicus [18]
  Activity: 105 mg/dL
Rattus norvegicus [19]
  Activity: -23%
Rattus norvegicus [20]
  Activity: 7.7 ng/mL
Rattus norvegicus [21]
  Activity: 9.2 ng/mL
Rattus norvegicus [22]
  Activity: 0.058 ng/mL
Rattus norvegicus [23]
  Activity: 22 mg/dL

## CC(C)(CCCCCC(=O)CCCCCC(C)(C)C(=O)O)C(=O)O
[1]
  pIC50: 5.52
Rattus norvegicus [2]
  Activity: -52%
Rattus norvegicus [3]
  Activity: 27 mg/dL
Rattus norvegicus [4]
  Activity: -30%
Rattus norvegicus [5]
  Activity: 7.7 ng/mL
Rattus norvegicus [6]
  Activity: 114 mg/dL
Rattus norvegicus [7]
  Activity: 950 mg/dL
Rattus norvegicus [8]
  Activity: 1.2 mg/dL
Rattus norvegicus [9]
  Activity: 77 mg/dL
Rattus norvegicus [11]
  Change: -93%
Rattus norvegicus [24]
  Activity: -36%
Rattus norvegicus [12]
  Change: -94%
Rattus norvegicus [13]
  Change: -99%
Rattus norvegicus [25]
  Activity: 25%
Rattus norvegicus [26]
  Activity: -9%
Rattus norvegicus [14]
  Activity: 156%
Rattus norvegicus [15]
  Activity: 69 mg/dL
Rattus norvegicus [16]
  Activity: 865 mg/dL
Rattus norvegicus [17]
  Activity: 10.1 ng/mL
Rattus norvegicus [18]
  Activity: 122 mg/dL
Rattus norvegicus [19]
  Activity: -48%
Rattus norvegicus [20]
  Activity: 10.5 ng/mL
Rattus norvegicus [21]
  Activity: 6.4 ng/mL
Rattus norvegicus [22]
  Activity: 8.1 ng/mL
Rattus norvegicus [23]
  Activity: 3 mg/dL
Rattus norvegicus [27]
  Activity: 58%

## CC(C)(CO)CCCCC(=O)CCCCC(C)(C)CO
[1]
  pIC50: 5.40
Rattus norvegicus [3]
  Activity: 30 mg/dL
Rattus norvegicus [4]
  Activity: -30%
Rattus norvegicus [5]
  Activity: 9.8 ng/mL
Rattus norvegicus [6]
  Activity: 118 mg/dL
Rattus norvegicus [7]
  Activity: 933 mg/dL
Rattus norvegicus [8]
  Activity: 1.2 mg/dL
Rattus norvegicus [9]
  Activity: 39 mg/dL
Rattus norvegicus [10]
  Activity: 25 mg/dL
Rattus norvegicus [11]
  Change: -54%
Rattus norvegicus [24]
  Activity: -23%
Rattus norvegicus [12]
  Change: -29%
Rattus norvegicus [13]
  Change: -10%
Rattus norvegicus [25]
  Activity: 18%
Rattus norvegicus [26]
  Activity: -15%
Rattus norvegicus [14]
  Activity: 40%
Rattus norvegicus [15]
  Activity: 485 mg/dL
Rattus norvegicus [16]
  Activity: 730 mg/dL
Rattus norvegicus [17]
  Activity: 8.7 ng/mL
Rattus norvegicus [18]
  Activity: 110 mg/dL
Rattus norvegicus [20]
  Activity: 7.5 ng/mL
Rattus norvegicus [21]
  Activity: 9.1 ng/mL
Rattus norvegicus [22]
  Activity: 7.7 ng/mL
Rattus norvegicus [23]
  Activity: 32 mg/dL
Rattus norvegicus [27]
  Activity: 13%
